# Laboratory results from ChEMBL document CHEMBL4513216, “Probing the Open Global Health Chemical Diversity Library for Multistage-Active Starting Points for Next-Generation Antimalarials” (ACS Infect Dis, 2020).
# Assay: Toxicity liver stage against HepG2, at 10uM
# Type: cell-based
# Set-up: test concentration 10 uM, cell line HepG2-A16-CD81EGFP
# Conditions: human, HepG2-A16-CD81EGFP cells; read-out: INHIBITION
# Procedure, shortened: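 Uninfected HepG2-A16-CD81EGFP cells, 3 × 10^3 per well, 1536-well, plated on prespotted compound at 10 μM final, parasite-free screening media added to match infected plates; puromycin 10 μM positive, DMSO 0.5% negative; run in parallel with 48 h PbLuc assay at 37 °C, 5% CO2; viability by CellTiter-Glo luminescence, normalized to controls.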
row,SMILES,cytotoxicity at 10 µM [%]
1,CSc1ncc(C(=O)N2C[C@@H]3CC[C@H]2CN(c2ncccn2)C3)cn1,1.26
2,CCc1cc(N(C)CCc2c(C)n[nH]c2C)ncn1,-4.45
3,NC(=O)c1cccc(CCNC(=O)N2CCCC2)c1,-3.88
4,c1ccc2ncc(CC3CCNCC3)cc2c1,1.8
5,CC(C)NC(=O)c1csc(NC2CC2)n1,-2.72
6,CCN(CC1CCCO1)C(=O)CSCC(=O)Nc1ccc(C)cc1 (centres undefined),-1.69
7,CCn1c(Cn2cncn2)nnc1C1CCN(Cc2ccccn2)CC1,9.78
8,CCn1ccc(NC(=O)CCc2c(C)nn(C)c2C)n1,4.01
9,c1cncc(O[C@H]2CC[C@H]3[C@H]2OCCN3C2CCC2)c1,-6.69
10,COc1ccccc1N1CC(NC(=O)Cn2cc(C)nn2)CC1=O (centres undefined),11.6
11,Cc1nc(C)n(CC2CCCCN2CC(=O)NC2CCOCC2)n1 (centres undefined),-9.32
12,CCN(CC)CCCN1CCC(NC(=O)OC(C)(C)C)CC1,5
13,Cc1ccc(NC2CCN(C(=O)CN(C)C3CC3)CC2)nn1,4.64
14,O=C(NCCn1nc(C2CCNC2)c2cccnc21)C1CCC1 (centres undefined),-7.87
15,O=C1CC2(CCN(Cc3ncc[nH]3)CC2)CN1Cc1cc(F)cc(F)c1,-5.53
16,Nc1ccnc(N2CCCC(CCc3ccccc3)(C(=O)O)C2)n1 (centres undefined),3.33
17,CCc1nc(CN(C)C2CCN(CCOc3ccccc3)C2)no1 (centres undefined),-34.6
18,Cn1nc2c(cc1=O)CN(CCc1nc3ccccc3c(=O)[nH]1)CC2,-10.9
19,Cc1cc(C)n(CC2CCCN2C(=O)c2cccn3ccnc23)n1 (centres undefined),-7.45
20,CCN(C(=O)c1ccc2nncn2c1)C(C)Cc1ccc(OC)cc1 (centres undefined),-5.53
21,CSCCN1CCC(NC(=O)c2cccc(C3CCCNC3)c2)CC1 (centres undefined),0.49

row,SMILES,cytotoxicity at 10 µM [%]
1,CNC(=O)C1(c2cnccn2)CCCN1C(=O)Cc1ccsc1 (centres undefined),4.12
2,COCC1CN(S(=O)(=O)C2CC2)Cc2ncn(CC3CC3)c21 (centres undefined),9.03
3,COc1cccc(N2CCN(CC(O)c3cc(C)sc3C)CC2)c1 (centres undefined),2.24
4,Cc1cn[nH]c1C1CCCCN1C(=O)CCc1ccc(F)cc1 (centres undefined),1.52
5,O=C(NCc1ccccn1)[C@H]1COC[C@H]2CN(c3ncccn3)C[C@H]21,9.19
6,O=C(O)c1ccccc1C1CCN(C2Cc3ccccc3C2)C1 (centres undefined),12.7
7,COC(C)(C)CC(C)NCc1nncn1C1CCCCC1 (centres undefined),-2.87
8,CN(C)CC(=O)N1CCN(C(=O)c2cccc3[nH]ncc23)CC1,-11.6
9,CCOC(=O)Cn1ccc(O)c(Cc2ccc(Cl)cc2Cl)c1=O,4.19
10,Cc1cc(C)n(CC2CCCCN2CCCS(N)(=O)=O)n1 (centres undefined),6.28
11,CC(=O)N1CCC(Cc2cnc(-c3c(C)n[nH]c3C)cn2)C1 (centres undefined),-1.88
12,COc1cn(CC(=O)N2CCN(c3ccc(Cl)cc3)CC2)c(C)cc1=O,1.82
13,O=C(CCCc1nc2ccccc2[nH]1)N1CCCC1c1ccccn1 (centres undefined),0.219
14,CN(C)CCOCC1CN(Cc2ccsc2)Cc2ccnn2C1 (centres undefined),3.01
15,COCCN(CCOC)C(=O)c1ccc(Cn2nc(C)cc2C)cc1,-5.15
16,Cc1cccc(CN2C[C@@H](NC(=O)C3CC3)[C@H]3OCCC[C@H]32)n1,7.8
17,CC1CN(CC(=O)Nc2cccnc2)CCN1c1nccs1 (centres undefined),-3.59
18,CCc1ccc(CN2CCC(c3ccccc3C(=O)O)C2)nc1 (centres undefined),1.69
19,Cc1cnn(CCCNC(=O)N2CCCCC(N3CCCC3)C2)c1 (centres undefined),-5.97
20,O=C(COc1ccccc1)N(Cc1ccncc1)C1CC1,-46.1
21,COCCN1CCC(CNC(=O)C2(c3ccccc3)CCOCC2)C1 (centres undefined),-5.87

row,SMILES,cytotoxicity at 10 µM [%]
1,CCc1ncc2c(n1)CN(C(=O)c1c(C)[nH]c3c1C(=O)CCC3)C2,-45.8
2,CNc1nc2cn(C3CC(C)(C)NC(C)(C)C3)c(=O)c-2c[nH]1,12
3,CC(C)NC(=O)NC[C@H]1OC[C@@H](NCc2ccccc2O)[C@@H]1O,-1.69
4,COCCn1ccc(=O)c(OCC(=O)Nc2ccc(OC)c(Cl)c2)c1C,5.36
5,COCc1noc(C2(c3ccc(F)cc3)CCC2)n1,5.93
6,c1csc(-c2nnc(CSCCN3CCOCC3)o2)c1,-5.77
7,CSc1ccc(OCCN2CCNC(=O)C2C)cc1 (centres undefined),8.57
8,Cc1ccc2nc(C3CCN(CC4CC4)CC3)nn2c1,0.806
9,CCOc1ccccc1NC(=O)NCc1ccoc1,-0.335
10,Cc1cc2nc(C(C)C)cc(N3CCC(N(C)C)C3)n2n1 (centres undefined),-3.88
11,Cc1ccc(N2CCC3(CC2)COCCN(c2nccs2)C3)nn1,-107
12,Cc1ccc(S(=O)(=O)N2CCC(N3CCCCC3)CC2)cc1C,8.95
13,Cc1cnc(N)c(C(=O)C2CCN(C(=O)c3ccccc3F)CC2)c1,9.96
14,Cc1cc(Nc2ccccn2)nc(C2CCCN(CCO)C2)n1 (centres undefined),1.26
15,CNc1cccc(C2CCCN(C(=O)c3cncs3)C2)n1 (centres undefined),-18.3
16,CN(Cc1nnc2n1CCC2)C(=O)c1ccc2c(c1)OCO2,-18.2
17,CNC(=O)C1Cn2ccnc2C2(CCN(Cc3cccc(C)n3)CC2)O1 (centres undefined),7.67
18,CC1(C)OCC(CNC(=O)c2cnn(-c3ccc(Cl)cc3)c2N)O1 (centres undefined),2.31
19,O=C(N1CCCC1)N1CCn2c(Cn3cccn3)cnc2C1,-69.1
20,Cn1ccnc1CN1CCc2ncnc(N3CCCC(C#N)C3)c2CC1 (centres undefined),-5.1
21,OCc1cccc(CNCc2cccc3c2OCCO3)c1,4.25

row,SMILES,cytotoxicity at 10 µM [%]
1,CC(C)(C)OC(=O)N1CCCc2ccc(NCc3cc[nH]c3)cc21,34.1
2,Cc1nccn1-c1cccc(C2CCCN(C3CCCCC3)C2)n1 (centres undefined),-2.65
3,COc1ccc(CCNCc2ccco2)cc1OC,-0.0184
4,CC(=O)Nc1ccc(SCC(O)COCc2ccco2)cc1 (centres undefined),8.45
5,COCCc1noc(-c2ccc(-c3cc[nH]n3)nc2)n1,-2.79
6,CCCc1nc(C(C)(C)NC(=O)C2CC(=O)N(CCOC)C2)no1 (centres undefined),-8.12
7,Cc1nn(C)c(C)c1C1COCCN1c1ncnc2sccc12 (centres undefined),2.84
8,Cc1nccn1CCCN1CCCC(c2ccccc2)C1 (centres undefined),-24.8
9,O=C(Nc1ccc(-c2nc3c([nH]2)CCNC3)cc1)N1CCCC1,-4.36
10,Cc1cc(-c2cc(C3CCOC3)c(C#N)c(N)n2)ccc1Cl (centres undefined),-0.611
11,CN(C)c1cnn(CC(=O)N2CCCCCC2)c(=O)c1,-10.6
12,COCCN(C(=O)c1ccc(OC)cc1)c1ccc(C#N)cc1,7.81
13,CCN(CC1COc2ccccc2O1)C(=O)CCn1cncn1 (centres undefined),-9.21
14,Cc1cnn(C2CCCN(C(=O)CCCNc3ncccn3)C2)c1 (centres undefined),-3.27
15,Nc1cc(-c2cccs2)nn(CC(=O)N2CCc3ccccc32)c1=O,-10
16,Cc1cnn(CC2CCCN2Cc2coc(-c3ccc(F)cc3)n2)c1 (centres undefined),-0.953
17,Cc1nccn1CC1CCCN(Cc2ccc(-c3cccnc3)cc2)C1 (centres undefined),2.97
18,CCS(=O)(=O)N1Cc2nccn2CC(Cn2cccn2)C1 (centres undefined),10.7
19,O=C(NC1CC1)C1CCN(Cn2nc(-c3ccccc3)oc2=O)CC1,15
20,O=C(Cc1ccccc1Cl)Nc1cc(N2CCCC2)ncn1,-2.46
21,CN1C(=O)C(c2ccccc2)CC12CCN(CCN)CC2 (centres undefined),8.67
